proCasp7 act: procaspase-7 activators, primary screen, counter-screen for procaspase-3 activator project, biochemical, absorbance, HTS, human; activation, % at 8.5 µM; Caspase-7 (Homo sapiens), P55210; 330,000 compounds, 0.093% hits; recombinant procaspase-7, Ac-DEVD-pNA absorbance 405 nm; D23A/D198A/D206A triple mutant, cannot self-cleave; scale: DMSO 0, 5 µM enzyme 100; AID 463210, 2010;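 active means percent activation above the screen-wide mean plus 3 SD, cut at about 25% in these data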
Target sequence (P55210 whole entry D23A/D198A/D206A): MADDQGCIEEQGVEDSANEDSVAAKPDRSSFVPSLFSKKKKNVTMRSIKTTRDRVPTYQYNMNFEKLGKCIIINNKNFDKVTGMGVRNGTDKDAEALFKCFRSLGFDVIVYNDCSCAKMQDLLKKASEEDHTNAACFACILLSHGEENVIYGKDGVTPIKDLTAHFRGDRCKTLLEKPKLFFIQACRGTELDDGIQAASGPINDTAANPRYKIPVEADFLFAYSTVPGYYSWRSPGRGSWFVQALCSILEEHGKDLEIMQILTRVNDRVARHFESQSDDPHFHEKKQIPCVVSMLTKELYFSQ
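Assay system: Uncleavable procaspase-7 mutant enzyme; Input: 2 µM procaspase-7 mutant as dispensed; Also added: DEVD-pNA substrate; Medium: Zinc-free HEPES pH 7.4 with 300 mM NaCl, 0.01% Triton X-100; Timing: 1 h compound preincubation, 2 h substrate cleavage, 25 °C; Measured by: Epi-absorbance of released pNA at 405 nm, two timepoints.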
proCasp3 act: activators of human procaspase-3 D3A mutant, primary screen, biochemical, absorbance, PC-3 D3A mutant, single concentration. Caspase-3 (Homo sapiens), P42574. recombinant procaspase-3 D3A, Ac-DEVD-pNA absorbance 405 nm. activation, % at 8.5 µM. 330,000 compounds, 0.11% hits. AID 463141, 2010;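 active means activation above the mean of all tested compounds plus 3 SD, cut at about 21% in these data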;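 further: 0% = DMSO alone and 100% = DMSO wells spiked with extra 5 µM PC-3 D3A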
Target sequence (P42574 whole entry D9A/D28A/D175A): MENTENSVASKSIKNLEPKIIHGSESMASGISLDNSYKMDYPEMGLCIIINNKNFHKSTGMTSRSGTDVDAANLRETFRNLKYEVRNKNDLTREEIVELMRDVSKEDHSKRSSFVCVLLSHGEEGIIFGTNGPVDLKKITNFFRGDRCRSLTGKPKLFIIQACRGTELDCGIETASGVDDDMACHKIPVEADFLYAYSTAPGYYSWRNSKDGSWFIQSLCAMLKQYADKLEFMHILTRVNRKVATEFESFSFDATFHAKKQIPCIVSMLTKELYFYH
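material = Procaspase-3 D3A mutant | probe or stimulus = Ac-DEVD-pNA | compound = single dose, 8.5 µM nominal compound, 0.8% DMSO | timing = 1 h preincubation, 2 h reaction | measured by = 405 nm absorbance of p-nitroaniline, reads at 0 and 120 min | benchmarks = DMSO-only low control, 5 µM PC-3 D3A high control | repeats = singlicate, each compound tested once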
GAA850 FXN act: FXN promoter activators, primary screen, cell-based, luciferase luminescence, HEK293 lucGAA850. HEK293 lucGAA850 FXN promoter luciferase reporter, 24 h; percent of 10 µM SAHA response. activation, % at 6 µM. AID 540364, 2011. 360,000 compounds, 0.56% hits;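 active means activation above the average of all compounds screened plus 3 SD, cutoff fixed separately per campaign, cut at about 7.5% in these data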;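 further: 0% = DMSO wells and 100% = 10 µM SAHA wells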
GAA30 FXN cntr: GAA30 FXN promoter activators, confirmation, counter-screen for GAA850 frataxin promoter activator project, cell-based, luminescence, HEK293, lucGAA30, triplicate; activation, % at 6 µM; AID 588350, 2011; shares compounds with GAA850 FXN act; HEK293 lucGAA30 FXN promoter luciferase, 24 h; DMSO = 0%, 5 µM ipriflavone = 100%; 1,900 compounds, 66% hits;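 active means mean activation above the mean of solvent-only control wells plus 3 SD, cut at about 22% in these data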;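 further: counterscreen of GAA850 promoter hits where activity marks nonselective or luminescence artifacts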
FXN GAA850 conf: FXN GAA850 promoter activators in reporter cells, confirmation, cell-based, luminescence, HEK293 lucGAA850, triplicate; shares compounds with GAA850 FXN act; activation, % at 6 µM; 1,900 compounds, 86% hits; AID 588351, 2011; HEK293 lucGAA850 FXN promoter luciferase reporter, 24 h; 100% = activation by SAHA;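 active means mean activation above a set limit taken from the primary screen, cut at about 8% in these data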;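 further: 0% = DMSO wells and 100% = 10 µM SAHA wells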
Numbers without * were called inactive; · = not tested or not shown; ! = not active in a repeat. Shown are actives, neighbours in structure and some others; about 0.7% of the full set was active somewhere.

SMILES | proCasp7 act | proCasp3 act | GAA850 FXN act | GAA30 FXN cntr | FXN GAA850 conf
COc1cccc(C(=O)NCCS(=O)(=O)N2CCCC(C)C2)c1 (stereo unspecified) | · | · | 0 | · | ·
Fc1ccccc1N=C1NN=C(c2ccccc2)CS1 | -4 | -9 | 8.0* | 124* | 41*
O=C(Nc1cccc(Cl)c1)Nc1nnc([C@H]2C[C@H](O)[C@@H](CO)O2)s1 | · | · | 4 | · | ·
CN(CCCC(=O)NCCc1ccccc1)S(=O)(=O)c1ccc([N+](=O)[O-])cc1 | 9 | -9 | 2 | · | ·
CCOC(=O)C(C(=O)OCC)c1cc(Br)c2noc3c2c1C(=O)c1ccccc1-3 | -1 | -9 | 2 | · | ·
Cc1ccc(N2C(=O)N3[C@H](c4ccc(Cl)cc4)[C@@H]4C(=O)N(C5CCCCC5)C(=O)[C@@H]4[C@]3(Cc3ccccc3)C2=O)cc1 | -1 | 1 | 12* | 43* | 17*
CN(c1ccc(C(=O)NCCc2ccccc2)cc1)S(C)(=O)=O | 8 | 13 | 4 | · | ·
CCC(C)N(CCNC(=O)c1ccc2c(c1)NC(=O)c1ccccc1S2)C1CCCCC1 (stereo unspecified) | -4 | 4 | 11* | 18 | 11*
O=C(/C=C/c1cn(-c2ccccc2)nc1-c1cccnc1)c1ccco1 | -6 | -8 | 0 | · | ·
COc1ccc(Cl)cc1C(=O)NNC(=O)CSc1nncn1C | 4 | 10 | -2 | · | ·
COc1ccc(OC)c(C(=O)Cn2cnc3ccccc3c2=O)c1 | -9 | 3 | 3 | · | ·
O=C1Cc2c([nH]c3ccc(Br)cc23)-c2ccccc2N1 | · | · | 68* | 167* | 201*
CCCn1c(C)cc(/C=C(\C#N)C(=O)OCC(=O)N(CC)c2c(N)n(Cc3ccccc3)c(=O)[nH]c2=O)c1C | · | · | 0 | · | ·
Cc1cc2nccnc2cc1C | · | · | 0 | · | ·
Cc1ccc([N+](=O)[O-])cc1-c1ccc(/C=C(\C#N)c2[nH]nc(N)c2C#N)o1 | -2 | -7 | 8.7* | 48* | 20*
COc1ccccc1N(C(=O)c1snc(C(N)=O)c1N)C(C(=O)NCc1ccccc1)c1ccc(C)o1 (stereo unspecified) | · | · | -1 | · | ·
O=C(N/N=C/c1ccccn1)c1ccc(Cl)cc1 | 15 | -5 | 12* | -77 | -20
Cc1cc(O)ccc1N/C=C/c1onc(C)c1[N+](=O)[O-] | -33 | -11 | 9.1* | 122* | 39*
Cc1ccccc1CS(=O)(=O)c1nnc([C@H](Cc2ccccc2)NC(=O)OC(C)(C)C)o1 | -20 | -16 | 12* | -21 | 6
N/C(=N\OC(=O)c1ccccc1Cl)c1cccc([N+](=O)[O-])c1 | 0 | -2 | 6 | · | ·
COC(=O)c1ccccc1NC(=O)CSc1nnnn1CC(=O)O | -8 | 10 | 1 | · | ·
COC(=O)C(CC(=O)c1ccc(Br)cc1)n1cccn1 (stereo unspecified) | -19 | 0 | 3 | · | ·
CCOC(=O)CNC(=S)N(Cc1cccs1)C1CCCCC1 | 7 | 4 | 8.0* | 13 | 9.2*
Cc1ccc(OCCOc2cccc(Br)c2)c([N+](=O)[O-])n1 | -1 | 8 | 7.6* | 81* | 40*
O=[N+]([O-])c1ccc(CSC2=NCCN2)cc1 | 4 | 0 | 5 | · | ·
SMILES | proCasp7 act | proCasp3 act | GAA850 FXN act | GAA30 FXN cntr | FXN GAA850 conf
CCN(CC)S(=O)(=O)c1ccc(C(=O)OCCN2C(=O)c3cccc4c(N5CCOCC5)ccc(c34)C2=O)cc1 | -1 | 11 | 8.5* | 21 | 6
CCN(C(=O)C1CC1)C1CCS(=O)(=O)C1 (stereo unspecified) | 0 | -4 | 2 | · | ·
Cc1ccc(-n2ncc3c2CCCC3NC(=O)CCCN2CCCCC2=O)cc1C (stereo unspecified) | -7 | -4 | 0 | · | ·
Cc1ccc(-c2noc(C3CCCN(C(=O)c4ccccc4)C3)n2)o1 (stereo unspecified) | -10 | -1 | 7.7* | 107* | 30*
O=C(O)C1Sc2[nH]c(=O)sc2C2c3ccc(O)cc3OC(=O)C12 (stereo unspecified) | -18 | -13 | 1 | · | ·
CCOc1ccc(C(=O)NC(C(=O)NCc2cccnc2)C(C)C)cc1 (stereo unspecified) | -1 | 5 | -1 | · | ·
CC(=O)Nc1ccc(NC(=O)CSc2nnc(C)n2-c2ccccc2)cc1 | 3 | 2 | 1 | · | ·
CCCS(=O)(=O)NC(=O)C1(C)CCCN(C(=O)c2c(F)ccc(C)c2F)C1 (stereo unspecified) | · | · | 1 | · | ·
O=C(c1cc2ccccc2oc1=O)N1CCOCC1 | 5 | 6 | 7.7* | 102* | 34*
CCN(C(=O)COC(=O)Cc1ccc(F)cc1)c1c(N)n(Cc2ccccc2)c(=O)[nH]c1=O | 3 | 9 | 0 | · | ·
CCN(CC)c1ccc(/C=N/NC(=O)c2cccc(S(=O)(=O)Nc3ccccc3OC)c2)cc1 | -12 | -7 | 0 | · | ·
Cc1ccccc1-c1cc(C(=O)NCc2ccc3c(c2)OCO3)nn1CC1CC(c2cccc([N+](=O)[O-])c2)=NO1 (stereo unspecified) | 6 | 0 | -2 | · | ·
COc1cc(NC(=O)CCS(=O)(=O)c2ccc3c(c2)n(C)c(=O)c(=O)n3C)cc(OC)c1 | -5 | 0 | -1 | · | ·
C=CCOc1ccc(/C=C/C(=O)OCC(=O)N(C)CC(=O)Nc2ccccc2Cl)cc1 | 2 | 9 | 0 | · | ·
FC(F)Oc1ccc(N=C2SCC3CCCCN23)cc1 (stereo unspecified) | -10 | 2 | 4 | · | ·
COc1ccc(-c2cc(C(F)(F)F)nc(S(=O)(=O)CCCC(=O)Nc3cccc(O)c3)n2)cc1OC | · | · | 9.3* | 40* | 32*
COc1c(F)c(F)c(C(=O)Nc2ccccc2N2CCN(C(=O)C(C)C)CC2)c(F)c1F | 14 | -6 | 11* | 8 | 3
CC[C@@]12C(=O)N(c3cccc(Cl)c3)C(=O)N1[C@H](c1ccc(Br)cc1)[C@@H]1C(=O)N(C(C)(C)C)C(=O)[C@@H]12 | -7 | 4 | 14* | 35* | 17*
O=Cc1ccc(N2N=C(c3ccccc3)CC2c2ccccc2)cc1 (stereo unspecified) | -27 | -46 | -1 | · | ·
Cc1ccsc1C(=O)N/N=C/c1ccc2c(c1)OCO2 | 1 | -1 | 8.8* | 104* | 29*
OC[C@@H]1[C@@H](c2ccccc2)C(c2cccc(Cl)c2)=NN1c1ccccc1 | 8 | 18 | 1 | · | ·
Cc1ccccc1Oc1ccc(-c2nc(N)nc(N)n2)cc1 | 10 | 4 | 3 | · | ·
CCOC(=O)c1sc2nc(C)nc(NC3CCC(O)CC3)c2c1C (stereo unspecified) | 6 | 7 | 1 | · | ·
Cc1ccc(CN(C)c2ccc(S(=O)(=O)N3CCCC3)cn2)cc1 | -15 | 4 | 0 | · | ·
COc1cc2c(O)c3c(c(-c4ccc5c(c4)OCO5)c2cc1OC)C(=O)OC3 | -8 | -3 | 20* | -8 | 27*
CC(Oc1cc2oc(=O)cc(-c3ccccc3)c2cc1Cl)C(=O)NCC1CCC(C(=O)O)CC1 (stereo unspecified) | 5 | 4 | 11* | 20 | 8.8*
O/N=C(/CCc1ccccc1)c1ccc2c(c1)OCCO2 | -4 | 8 | 8.0* | 117* | 33*
CCCCn1c(N)c(N(CCC(C)C)C(=O)CSc2nncn2-c2ccccc2)c(=O)[nH]c1=O | 2 | -1 | 0 | · | ·
CC(O)(c1cccnc1)c1nc(/C=C/c2ccccc2)cs1 (stereo unspecified) | · | · | -1 | · | ·
Cc1ccc(C2=NN(CCC(=O)NC3CCCC3)C(=O)CC2)cc1 | 3 | 5 | 0 | · | ·
